What was measured:
[1] = molecular target: T1, Amine oxidase [flavin-containing] A (Homo sapiens, UniProt P21397); experiment: Inhibition of recombinant human MAO-A at 100 uM using kynuramine as substrate after 20 mins by fluorescence spectrophotometric analysis
T1 sequence (P21397 whole entry): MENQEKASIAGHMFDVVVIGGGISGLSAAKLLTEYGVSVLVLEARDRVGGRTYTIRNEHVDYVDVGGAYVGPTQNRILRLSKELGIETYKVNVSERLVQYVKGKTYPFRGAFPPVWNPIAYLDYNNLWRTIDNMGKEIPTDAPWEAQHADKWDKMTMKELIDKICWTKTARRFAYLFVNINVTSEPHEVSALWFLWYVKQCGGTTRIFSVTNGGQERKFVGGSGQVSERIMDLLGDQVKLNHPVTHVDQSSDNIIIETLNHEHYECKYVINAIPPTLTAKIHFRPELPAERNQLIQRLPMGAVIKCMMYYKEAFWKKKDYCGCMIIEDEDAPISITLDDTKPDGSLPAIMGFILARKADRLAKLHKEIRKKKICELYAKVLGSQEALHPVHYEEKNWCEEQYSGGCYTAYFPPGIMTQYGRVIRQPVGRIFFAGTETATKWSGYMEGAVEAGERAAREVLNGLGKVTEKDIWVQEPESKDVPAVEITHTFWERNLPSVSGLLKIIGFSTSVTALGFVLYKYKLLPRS
Procedure, shortened: (§1)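 Recombinant human enzyme from insect-cell microsomes, MAO-A 0.0075 or MAO-B 0.015 mg protein/mL, in 100 mM potassium phosphate pH 7.4 made isotonic with KCl. Kynuramine 50 µM, inhibitor up to 100 µM, DMSO 4% final. 20 min at 37 °C, stopped with 2 N NaOH. 4-Hydroxyquinoline read by fluorescence (ex 310/em 400 nm) against a calibration curve.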

[2] = molecular target: T2, Amine oxidase [flavin-containing] B (Homo sapiens, UniProt P27338); experiment: Inhibition of recombinant human MAO-B using kynuramine as substrate after 20 mins by fluorescence spectrophotometric analysis
T2 sequence (P27338 whole entry): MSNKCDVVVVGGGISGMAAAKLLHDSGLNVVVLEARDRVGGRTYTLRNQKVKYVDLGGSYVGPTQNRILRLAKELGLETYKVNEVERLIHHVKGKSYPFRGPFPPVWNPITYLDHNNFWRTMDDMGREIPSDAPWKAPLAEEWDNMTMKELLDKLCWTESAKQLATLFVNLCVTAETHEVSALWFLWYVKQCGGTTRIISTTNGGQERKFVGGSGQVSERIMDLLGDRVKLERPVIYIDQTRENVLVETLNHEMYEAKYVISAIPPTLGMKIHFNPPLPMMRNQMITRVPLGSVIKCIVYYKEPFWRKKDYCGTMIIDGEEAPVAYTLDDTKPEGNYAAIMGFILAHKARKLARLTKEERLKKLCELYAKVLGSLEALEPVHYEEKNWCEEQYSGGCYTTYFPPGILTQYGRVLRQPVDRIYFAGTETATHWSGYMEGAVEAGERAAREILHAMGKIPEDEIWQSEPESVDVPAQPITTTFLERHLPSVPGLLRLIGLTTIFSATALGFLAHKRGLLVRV

[3] = species on record: Homo sapiens; experiment: Selectivity index, ratio of IC50 for recombinant human MAO-A by IC50 for recombinant human MAO-B
Procedure, shortened: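 IC50 values for MAO-A and MAO-B taken from kynuramine fluorescence assays (0.003–100 µM inhibitor, 20 min at 37 °C) and fitted by one-site competition. Triplicate means. Index is IC50(MAO-A)/IC50(MAO-B).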

[4] = molecular target: T2, Amine oxidase [flavin-containing] B; experiment: Inhibition of recombinant human MAO-B at 100 uM using kynuramine as substrate after 20 mins by fluorescence spectrophotometric analysis; procedure, shortened: as §1
[5] = molecular target: T2, Amine oxidase [flavin-containing] B; experiment: Inhibition of recombinant human MAO-B using kynuramine as substrate assessed as enzyme activity recovered after 20 mins by fluorescence spectrophotometric analysis; set-up: scale not given: the % may be the effect or the level left
Procedure, shortened: (§2)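 Pre-incubated 15 min at 37 °C, then dialysed 24 h at 4 °C (10 kDa cut-off) with buffer changes at 3 and 7 h. Diluted twofold with kynuramine (50 µM final), run 20 min at 37 °C, read by fluorescence. Triplicate; activity relative to inhibitor-free dialysed control.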

[6] = molecular target: T2, Amine oxidase [flavin-containing] B; experiment: Competitive inhibition of recombinant human MAO-B using kynuramine as substrate after 20 mins by Lineweaver-Burk plot analysis
Procedure, shortened: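 Human MAO-B (insect-cell microsome, 0.015 mg/mL final) in 100 mM potassium phosphate pH 7.4 made isotonic with KCl. Six Lineweaver-Burk plots: one without inhibitor and five at 1/4, 1/2, 3/4, 1 and 1 1/4 × IC50. Kynuramine 15–250 µM, eight levels per plot. 20 min at 37 °C, NaOH stop, 4-hydroxyquinoline fluorescence. Ki taken from slopes plotted against inhibitor concentration.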

[7] = molecular target: T2, Amine oxidase [flavin-containing] B; experiment: Reversible inhibition of recombinant human MAO-B using kynuramine as substrate assessed as recovery of enzyme activity at 4 times IC50 preincubated for 15 mins followed by dialysis for 24 hrs and subsequent addition of substrate measured after 20 mins by fluorescence spectrophotometric analysis relative to control; set-up: scale not given: the % may be the effect or the level left; procedure, shortened: as §2

Structure (SMILES) | inhibition (INH) [1] | IC50 [2] | Ratio IC50 [3] | inhibition (INH) [4] | Activity [5] | Ki [6] | Activity [7]
Oc1nc(SCCOc2ccccc2)nc2ccccc12 | Not Active | 1240 nM | > 81 |  |  |  | 
O=c1[nH]c(SCCCc2ccccc2)nc2ccccc12 | Not Active | 5990 nM | > 17 |  |  |  | 
O=C(CSc1nc(O)c2ccccc2n1)c1ccccc1 | Not Active | 31800 nM | > 3.1 |  |  |  | 
O=c1[nH]c(SCc2ccncc2)nc2ccccc12 | Not Active |  |  | Not Active |  |  | 
O=c1[nH]c(SCc2ccc(I)cc2)nc2ccccc12 | Not Active |  |  | Not Active |  |  | 
Oc1nc(SCc2cccc(F)c2)nc2ccccc12 | Not Active | 2500 nM | > 40 |  |  |  | 
O=c1[nH]c(SCc2ccccc2)nc2ccccc12 | Not Active | 3030 nM | > 33 |  |  |  | 

The remaining lines, values ahead:

inhibition (INH) [1] | IC50 [2] | Ratio IC50 [3] | inhibition (INH) [4] | Activity [5] | Ki [6] | Activity [7] | Structure (SMILES)
Not Active | 230 nM | > 435 |  |  |  |  | Oc1nc(SCc2cccc(Cl)c2)nc2ccccc12
Not Active | 142 nM | > 704 |  | 46% | 68 nM | 108% | O=c1[nH]c(SCc2cccc(I)c2)nc2ccccc12
Not Active | 779 nM | > 128 |  |  |  |  | O=c1[nH]c(SCc2ccc(Br)cc2)nc2ccccc12
Not Active | 482 nM | > 207 |  |  |  |  | Oc1nc(SCc2ccc(Cl)cc2)nc2ccccc12
Not Active | 208 nM | > 481 |  |  |  |  | O=c1[nH]c(SCc2cccc(Br)c2)nc2ccccc12
Not Active | 700 nM | > 143 |  |  |  |  | O=c1[nH]c(SCc2ccc(C(F)(F)F)cc2)nc2ccccc12
Not Active | 566 nM | > 177 |  |  |  |  | O=c1[nH]c(SCc2ccc(F)cc2)nc2ccccc12

Source: ChEMBL document CHEMBL4270656, “Synthesis and evaluation of 2-substituted 4(3H)-quinazolinone thioether derivatives as monoamine oxidase inhibitors” (Bioorg Med Chem, 2018)
